Calls of active or inactive are those of the source. No cut-off for these calls is given here.
Legend:
[1] = tested on: Antioxidant response element; assay: Induction of ARE activity in serum-deprived neonatal Wistar rat cardiomyocytes assessed as increase in HO-1 mRNA level up to 3 uM measured after 24 hrs by RT-qPCR analysis; type: cell-based; details: Cardiomyocyte
How it was run: (§1)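 Neonatal rat cardiomyocytes exposed to samples or vehicle in M-199 with 1% penicillin-streptomycin, no serum, for 24 hr. GST Ya and HO-1 mRNA measured by real-time qPCR (mean ± SD, n = 3); protein by western blot with β-actin as control.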

[2] = molecular target: Macrophage migration inhibitory factor (Rattus norvegicus) (UniProt P30904); assay: Induction of MIF-stimulated ARE activity in rat H9c2 cells assessed as increase in GST Ya expression at 3 uM incubated for 24 hrs by RT-qPCR analysis; type: cell-based
Chain of Macrophage migration inhibitory factor (Rattus norvegicus) (P30904 2-115 limits assumed): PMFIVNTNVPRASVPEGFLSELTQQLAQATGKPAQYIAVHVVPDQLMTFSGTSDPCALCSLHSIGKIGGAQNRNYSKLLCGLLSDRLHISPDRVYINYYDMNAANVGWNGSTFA

[3] = tested on: Antioxidant response element; assay: Induction of ARE activity in serum-deprived neonatal Wistar rat cardiomyocytes assessed as increase in GST Ya expression up to 400 nM measured after 24 hrs by Western blot analysis; type: cell-based; details: Cardiomyocyte; how it was run: as §1
[4] = tested on: Antioxidant response element; assay: Induction of ARE-mediated GST Ya mRNA expression in MIF siRNA transfected rat H9c2 cells at 3 uM measured after 24 hrs in presence of rat MIF by RT-qPCR analysis; type: cell-based
How it was run: (§2)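 H9c2 cells transfected with MIF siRNA or control siRNA (100 nM, Oligofectamine), then treated with 3 μM compound with or without 0.8 μM rMIF for 24 hr. GST Ya and HO-1 mRNA by real-time qPCR; mean ± SD, n = 3. MIF effect on drug efficacy tested by Aspin-Welch test.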

[5] = molecular target: T1, Macrophage migration inhibitory factor (Homo sapiens) (UniProt P14174); assay: Binding affinity to BTZO-12 sensor chip immobilized recombinant human C-terminal His-tagged MIF expressed in Escherichia coli BL21 (DE3) by SPR analysis
T1 sequence (whole entry): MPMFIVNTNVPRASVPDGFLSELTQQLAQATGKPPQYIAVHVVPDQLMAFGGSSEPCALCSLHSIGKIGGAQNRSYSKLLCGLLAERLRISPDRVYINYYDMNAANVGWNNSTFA
How it was run: (§3)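 Sensor chip carrying immobilized BTZO-12; MIF (wild type or point mutants) passed over it and specific binding monitored by surface plasmon resonance.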

[6] = molecular target: Macrophage migration inhibitory factor (Rattus norvegicus, UniProt P30904); assay: Inhibition of recombinant rat MIF expressed in Escherichia coli BL21 (DE3) assessed as reduction in tautomerase activity using L-dopachrome carboxy-methyl ester as substrate by spectrophotometry
Chain of Macrophage migration inhibitory factor (P30904 2-115 limits assumed): as the sequence (P30904 2-115 limits assumed) above
How it was run: (§4)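 Purified recombinant rat MIF tautomerase assayed with purified L-dopachrome carboxy-methyl ester as substrate in pH 6.0 buffer; rate taken over the initial 30 s. Mean ± SD, n = 4.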

[7] = tested on: Antioxidant response element; assay: Induction of ARE activity in serum-deprived neonatal Wistar rat cardiomyocytes assessed as increase in GST Ya mRNA level up to 3 uM measured after 24 hrs by RT-qPCR analysis; type: cell-based; details: Cardiomyocyte; how it was run: as §1
[8] = tested on: Antioxidant response element; assay: Induction of rat ARE activity expressed in MIF-stimulated rat H9c2 cells assessed as increase in ARE luciferase activity at 1 uM measured after 24 hrs by steady-glo luciferase Assay; type: cell-based
How it was run: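 H9c2 cells transiently transfected with pGL3-ARE-Luc (rat GST Ya ARE) or mutant-ARE control plasmid, then treated with rMIF with or without 1 μM compound for 24 hr. Luciferase by Steady-Glo; mean ± SD, n = 4.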

[9] = Upregulation of glutathione S-transferase Y(b) subunit gene expression in serum-deprived neonatal Wistar rat cardiomyocyte at 0.37 uM incubated for 21 hrs by microarray analysis relative to control; type: functional, Cardiac muscle cell
How it was run: (§5)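 Primary neonatal rat cardiomyocytes, isolated by proteinase digestion with preplating to deplete nonmyocytes, cultured in serum-free medium with or without 0.37 μM compound for 21 hr. Total RNA was recovered and global expression profiled on an Affymetrix GeneChip rat genome U34A array (about 7000 known genes). Change is relative to untreated cells.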

[10] = Upregulation of Fischer 344 GST Yc subunit gene expression in serum-deprived neonatal Wistar rat cardiomyocyte at 0.37 uM incubated for 21 hrs by microarray analysis relative to control; type: functional, Cardiac muscle cell
How it was run: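 Primary neonatal rat cardiomyocytes cultured with or without 0.37 μM compound in serum-free medium for 21 hr. Total RNA profiled on the rat genome U34A GeneChip array (about 7000 known genes).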

[11] = Upregulation of glutathione S-transferase Ya subunit gene expression in serum-deprived neonatal Wistar rat cardiomyocyte at 0.37 uM incubated for 21 hrs by microarray analysis relative to control; type: functional, Cardiac muscle cell; how it was run: as §5
[12] = tested on: Cardiac muscle cell; assay: Potency index, ratio of trolox MEC1.5 to test compound MEC1.5 for cytoprotective activity against serum deprivation-induced neonatal Wistar rat cardiomyocyte death; type: functional
[13] = Upregulation of thioredoxin reductase gene expression in serum-deprived neonatal Wistar rat cardiomyocyte at 0.37 uM incubated for 21 hrs by microarray analysis relative to control; type: functional, Cardiac muscle cell; how it was run: as §5
[14] = tested on: Antioxidant response element; assay: Induction of ARE-mediated HO-1 mRNA expression in MIF siRNA transfected rat H9c2 cells at 3 uM measured after 24 hrs in presence of rat MIF by RT-qPCR analysis; type: cell-based; how it was run: as §2
[15] = tested on: Antioxidant response element; assay: Induction of ARE activity in serum-deprived neonatal Wistar rat cardiomyocytes assessed as increase in HO-1 expression up to 400 nM measured after 24 hrs by Western blot analysis; type: cell-based; details: Cardiomyocyte; how it was run: as §1
[16] = molecular target: Macrophage migration inhibitory factor (Rattus norvegicus) (UniProt P30904); assay: Inhibition of recombinant rat MIF expressed in Escherichia coli BL21 (DE3) assessed as reduction in tautomerase activity at 3.75 to 30 uM using L-dopachrome carboxy-methyl ester as substrate by spectrophotometry; details: dose 3.75-30 µM; how it was run: as §4
[17] = molecular target: T1, Macrophage migration inhibitory factor (Homo sapiens); assay: Binding affinity to BTZO-12 sensor chip immobilized recombinant human N-terminal His-tagged MIF expressed in Escherichia coli BL21 (DE3) by SPR analysis; how it was run: as §3
[18] = tested on: H9c2; assay: Effect on protein oxidation in rat H9c2 cells at 10 uM incubated for 24 hrs under serum-free medium by Western blot analysis; type: functional, cell-based
[19] = molecular target: T2, Glutathione S-transferase alpha-1 (Rattus norvegicus) (UniProt P00502); assay: Binding affinity to rat N-terminal 6His-tagged truncated GST Ya expressed in Escherichia coli BL21 (DE3) at 400 nM incubated for 6 hrs using labelled compound by scintillation proximity assay
T2 sequence (whole entry): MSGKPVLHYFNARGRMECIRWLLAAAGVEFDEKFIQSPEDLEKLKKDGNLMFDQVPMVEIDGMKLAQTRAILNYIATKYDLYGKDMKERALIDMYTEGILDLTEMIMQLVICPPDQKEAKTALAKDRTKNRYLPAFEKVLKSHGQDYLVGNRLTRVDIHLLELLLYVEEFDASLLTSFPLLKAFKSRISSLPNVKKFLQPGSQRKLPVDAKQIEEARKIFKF
How it was run: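 Scintillation proximity assay: 6His-tagged protein (hMIF, rat GST Ya or rat VILIP3) captured on copper His-tag SPA beads with [3H]-BTZO-1; emitted light counted on a microplate scintillation counter. Mean of n = 2.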

[20] = tested on: Antioxidant response element; assay: Induction of rat ARE activity expressed in rat H9c2 cells assessed as increase in ARE luciferase activity measured after 24 hrs by steady-glo luciferase Assay; type: cell-based
How it was run: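 H9c2 cells transiently transfected with pGL3-ARE-Luc or pGL3-mARE-Luc, compound exposure 24 hr, luciferase read by Steady-Glo. MEC2.0 is the concentration giving a doubling of luciferase activity. Mean ± SD, n = 4.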

For `O=c1nc(-c2ccccn2)sc2ccccc12` [BTZO-1], the Activity [1] was “Active”, the Activity [2] was “Active” and the Activity [3] was “Active”. The Activity [4] was “Active”, the Activity [5] was “Active” and the IC50 [6] was > 30 µM. The Activity [7] was “Active”, the Activity [8] was “Active” and the “fold change (FC)” value [9] was 2.5. For the same molecule, the “fold change (FC)” value [10] was 2.3, the “fold change (FC)” value [11] was 12 and the Ratio [12] was 10000. The “fold change (FC)” value [13] was 2.8, the Activity [14] was “Active” and the Activity [15] was “Active”. The inhibition [16] was “Active”, the Activity [17] was “Active” and the Activity [18] was “inactive”. The Activity [19] was “inactive”, the Activity [20] was “Dose-Dependent Effect” and the MEC2 [20] was 0.82 µM.

From ChEMBL document CHEMBL5715946 (Chem Biol, 2010)
